In the library only some 2.3% were active in any assay of this set; here they are far more common.
MEKK2 mut-MEK5 = MEK5 binding signal on mutant MEKK2 PB1, primary screen, biochemical, multiplex bead flow cytometry, Alexa488-MEK5. percent response, % at 10 µM. Alexa488-MEK5 binding to MEKK2 mutant. actives 0.35% (n = 290,000); in the data active = percent response above about 24%, passing the limit was not always enough
ABCB1 block = ABCB1 efflux pump inhibitors, primary screen, cell-based, multiplex, flow cytometry, ABCG2 counter-screen | ATP-dependent translocase ABCB1 (Homo sapiens), P08183 | CCRF-Adr cells, JC-1 efflux | inhibition, % at 6.6 µM | actives 0.067% (n = 190,000) | AID 1326, 2008; in the data active = inhibition above about 40%;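 note: higher value means more JC-1 retained so stronger ABCB1 efflux block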
MEKK3 PB1 HTS = modulators of MEKK3-MEK5 PB1 binding, primary screen, biochemical, wildtype MEKK3, multiplex bead flow cytometry, Alexa488-MEK5. binding response (% of control), % at 10 µM. Mitogen-activated protein kinase kinase kinase 3 (Homo sapiens), Q99759. bead-based flow cytometry, Alexa488-MEK5 binding to MEKK3; actives lie on both sides; 0 = blocked by unlabeled MEK5, 100 = vehicle. actives 1.4% (n = 290,000);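 active = binding response more than 3 SD above or below the average of its plate-row segment, actives on both sides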;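 note: Alexa488 bead fluorescence after subtracting the streptavidin-only scavenger bead signal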
ABCG2 block = ABCG2 efflux pump inhibitors, primary screen, multiplex with ABCB1, IgMXP3 cells, flow cytometry; Broad substrate specificity ATP-binding cassette transporter ABCG2 (Homo sapiens), Q9UNQ0; JC-1 efflux; inhibition, % at 6.6 µM; actives 0.1% (n = 190,000); AID 1325, 2008;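 active = inhibition above 80%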
Target sequence (Q9UNQ0 whole entry, looked up): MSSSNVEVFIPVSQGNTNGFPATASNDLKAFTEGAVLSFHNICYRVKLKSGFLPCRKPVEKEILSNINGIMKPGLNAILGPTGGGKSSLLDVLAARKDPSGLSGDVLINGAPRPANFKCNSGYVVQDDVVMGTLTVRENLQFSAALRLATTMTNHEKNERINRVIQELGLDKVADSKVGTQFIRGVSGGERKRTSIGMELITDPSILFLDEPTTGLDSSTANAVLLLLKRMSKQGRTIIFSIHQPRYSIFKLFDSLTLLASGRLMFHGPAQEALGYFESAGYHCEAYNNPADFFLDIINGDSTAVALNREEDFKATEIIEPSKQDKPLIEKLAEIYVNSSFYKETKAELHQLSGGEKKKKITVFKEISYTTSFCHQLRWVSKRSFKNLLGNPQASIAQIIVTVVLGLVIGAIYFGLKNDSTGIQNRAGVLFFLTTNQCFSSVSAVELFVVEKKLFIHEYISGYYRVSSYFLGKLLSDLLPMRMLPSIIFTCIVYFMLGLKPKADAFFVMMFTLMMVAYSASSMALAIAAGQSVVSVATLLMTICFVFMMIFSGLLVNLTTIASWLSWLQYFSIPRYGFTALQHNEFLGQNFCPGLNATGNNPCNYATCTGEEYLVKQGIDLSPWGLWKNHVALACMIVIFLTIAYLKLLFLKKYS
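Test system: IgMXP3 (ABCG2) plus far-red-tagged CCRF-Adr (ABCB1) cells. Reagent: JC-1 dye as substrate. Timing: 10 min exposure at 25 °C with rotation, no wash. Measured by: flow cytometric JC-1 green MFI at 530 nm. Read-out: percent efflux inhibition, scaled nicardipine 100% to DMSO 0%. Control set: nicardipine and DMSO wells.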
MEKK2 WT-MEK5 = modulators of MEK5 binding to wildtype MEKK2, primary screen, biochemical, multiplex bead flow cytometry, Alexa488-MEK5. Alexa488-MEK5 binding to MEKK2 WT; actives lie on both sides. binding response (% of control), % at 10 µM. actives 1.1% (n = 290,000); in the data active = binding response below about 67% or above about 130%
MEKK2wt confirm = modulators of MEK5 binding to wildtype MEKK2, confirmation, biochemical, single concentration, multiplex bead flow cytometry; Alexa488-MEK5 binding to MEKK2 WT; actives lie on both sides; binding response (% of control), % at 10 µM; shares compounds with MEKK3 PB1 HTS; actives 2.4% (n = 5,900); in the data active = binding response below about 16% or above about 210%; inactive = in between
MEKK2mut-MEK5 = mutant MEKK2 PB1-MEK5 binding signal retest – biochemical, single concentration, multiplex bead flow cytometry, confirmation | shares compounds with MEKK3 PB1 HTS | Alexa488-MEK5 binding to MEKK2 mutant | percent response, % at 10 µM | actives 2% (n = 5,900) | AID 1893, 2009; in the data active = percent response mostly above about 71%, no sharp cut-off; inactive = mostly below about 38%;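 note: higher means compound restores mutant binding toward wildtype level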
MEKK3-MEK5 inh = MEKK3 wild-type PB1 binding to MEK5, inhibitors, confirmation, biochemical, bead multiplex flow cytometry, single concentration, wildtype. actives 1.8% (n = 5,900). AID 1894, 2009. shares compounds with MEKK3 PB1 HTS. Alexa488-MEK5 binding to MEKK3; stronger effect = lower value. binding response (% of control), % at 10 µM;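 active = binding response below 72% of control, or above a set upper limit, though filed actives all read lower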
Large screens that a line does not name were inactive (follow-up assays come after a bar, where shown); [ ] = dose if it differs, or a comment.

Cc1nn(Cc2ccccc2)c(C)c1C(=O)OCC(=O)Nc1cc(S(C)(=O)=O)ccc1Cl	none
Cn1ncc(Cl)c1C(=O)N1CCC2(CC1)OCCO2	none (no result: ABCB1 block, ABCG2 block)
C=CCN1C(=O)NC(=O)/C(=C/c2cc3c4c(c2)CCCN4CCC3)C1=O	MEKK2 WT-MEK5 26.0[inhibitor] | MEKK2wt confirm inactive | MEKK2mut-MEK5 inactive | MEKK3-MEK5 inh inactive
Brc1ccc2c(c1)C(OC1CN3CCC1CC3)c1ccccc1CS2 (centres undefined)	MEKK2 WT-MEK5 156.0 | MEKK2wt confirm inactive | MEKK2mut-MEK5 inactive | MEKK3-MEK5 inh inactive
CCOc1ccc(-c2cc(C)[n+](CCc3ccc(OC)c(OC)c3)c(-c3ccc(OCC)cc3)c2)cc1	MEKK2 mut-MEK5 37.0, MEKK2 WT-MEK5 141.0 (no result: ABCB1 block, ABCG2 block) | MEKK2wt confirm inactive | MEKK2mut-MEK5 inactive | MEKK3-MEK5 inh inactive
COc1ccc2c(c1)c(C(=O)CN1CCN(C)CC1)c(C)n2Cc1ccccc1	MEKK2 WT-MEK5 141.0 | MEKK2wt confirm inactive | MEKK2mut-MEK5 inactive | MEKK3-MEK5 inh inactive
CCOc1ccc(-c2cc(C)[n+](CCO)c(-c3ccc(OCC)cc3)c2)cc1	none
CCCCCCCSc1cc(OC)c(CCNC)cc1OC	MEKK2 WT-MEK5 149.0 | MEKK2wt confirm inactive | MEKK2mut-MEK5 inactive | MEKK3-MEK5 inh inactive
COc1ccc(C2=NS(=O)(=O)N(C)C(C(=O)N3CCC4(CC3)OCCO4)=C2)cc1OC	none (no result: ABCB1 block, ABCG2 block)
O=C(O)C1C2CCC(O2)C1C(=O)Nc1cccc(Br)c1 (centres undefined)	none (no result: ABCB1 block, ABCG2 block)

Screens deposited in PubChem BioAssay by NMMLSC.
